Holding throughout (assay type): ADME, organism-based
A short description of data set [1]: Drug concentration in C57BL6 mouse colon at 3 mg/kg, po administered as single dose measured after 6 hrs by LC-MS/MS analysis. As to conditions: read-out: Ct. The essentials:
(§1)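 Single oral dose of 1, 3 or 100 mg/kg in mouse. Plasma (ng/mL) and colon and ileum (ng/g) exposure sampled at 6, 24 and 48 h, and at 72 h for the top dose; mean values reported.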

A short description of data set [2]: Drug concentration in C57BL6 mouse plasma at 3 mg/kg, po administered as single dose measured after 6 to 48 hrs by LC-MS/MS analysis. Conditions: in vivo, time 6-48 hrs. The method, boiled down:
as §1

The nature of data set [3]: Drug concentration in C57BL6 mouse ileum at 100 mg/kg, po administered as single dose measured after 24 hrs by LC-MS/MS analysis. Conditions: read-out: Ct. The essentials: as §1

Consider `Clc1cnc(CNc2cc3sncc3cc2Cl)s1`, for which, in data set [1], the concentration at 6 h came to 143 ng/g. For the same molecule, the Cp in data set [2] was < 20 ng/mL. The concentration at 24 h in data set [3] was 202 ng/g.

(Values after ChEMBL document CHEMBL4823260, “From High-Throughput Screening to Target Validation: Benzo[d]isothiazoles as Potent and Selective Agonists of Human Transient Receptor Potential Cation Channel Subfamily M Member 5 Possessing In Vivo Gastrointestinal Prokinetic Activity in Rodents” (J Med Chem, 2021).)
